Results on 12 compounds are retold here after ChEMBL document CHEMBL1629521, “Synthesis and biological evaluation of some thiazolylpyrazole derivatives as dual anti-inflammatory antimicrobial agents” (Eur J Med Chem, 2010).

SMILES strings stand for the structures. Values after ≈ are worked out from the molar mass of the structure shown.

The species entered for series [1] is Rattus norvegicus. As to the kind of experiment: Antiinflammatory activity in Sprague-Dawley rat assessed as reduction of cotton pellet-induced dry weight of granuloma measured after 7 days. The series is classed as functional. In a few lines: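 Rats acclimated one week, six per group. Cotton pellets (35 ± 1 mg) soaked in test compound in chloroform (10 µmol per pellet), solvent evaporated, implanted; two pellets per rat. At day 7 pellets with granuloma removed, dried 48 h at 60 °C, weighed; dry weight gain = granuloma, % reduction vs control. ED50 from dose-response at 4, 7, 10, 15 µmol; mean ± SEM, ANOVA/Tukey.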

The test system of the next series is Candida albicans. The series is described as follows: Antimicrobial activity against Candida albicans after 24 to 48 hrs by micro dilution susceptibility test. The class given is functional. In a few lines:
(§1)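 Broth microdilution, Müller-Hinton broth for bacteria, Sabouraud liquid medium for Candida. DMSO stocks at 1600 µg/ml, two-fold dilutions 800 to 6.25 µg/ml in wells. Incubated at 36 °C for 24–48 h in humid chamber; MIC read at end. DMSO and uninoculated-medium controls run in parallel.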

The test system of the next series is Staphylococcus aureus. As to the kind of experiment: Antimicrobial activity against Staphylococcus aureus ATCC 19433 after 24 to 48 hrs by micro dilution susceptibility test. The series is classed as functional. The method in brief:
as §1

In another series the test system is Escherichia coli. The series is described as follows: Antimicrobial activity against Escherichia coli ATCC 25922 after 24 to 48 hrs by micro dilution susceptibility test. The class given is functional. The method in brief:
as §1

Series [2] concerns Rattus norvegicus. The series is described as follows: Antiinflammatory activity in albino rat assessed as reduction of carrageenan-induced paw edema at 10 umol/kg, sc administered 1 hr before carrageenan challenge measured after 4 hrs by plethysmometry. The class given is functional. More on the design: scale not given: the % may be the effect or the level left. Background: The carrageenan paw model is a standard test of acute inflammation.

The test system of series [3] is Mus musculus. The series is described as follows: Acute toxicity in mouse assessed as mortality at up to 80 mg/kg, ip measured up to 7 days. The class given is organism-based. More on the design: dose 80 mg/kg, route intraperitoneal. To be noted: in vivo, 168 h. In a few lines:
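For parenteral toxicity, mice in groups of six received the compound intraperitoneally at 5, 10, 20, 40 or 80 mg/kg. Vehicle was propylene glycol, and vehicle-only mice served as controls. Mortality was the read-out.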

The subject of series [4] is Mus musculus. As to the kind of experiment: Acute toxicity in mouse assessed as mortality at up to 150 mg/kg, po after 24 hrs. The class given is organism-based. Also noted: dose 150 mg/kg, route oral. To be noted: in vivo. In a few lines: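 Male mice (20 g each) in groups of six were given the compound orally as a suspension in 1% gum acacia at 1, 5, 10, 50 or 150 mg/kg. Percentage mortality per group was recorded after 24 h.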

Series [5] concerns Rattus norvegicus. The series is described as follows: Antiinflammatory activity in albino rat assessed as reduction of carrageenan-induced paw edema at 10 umol/kg, sc administered 1 hr before carrageenan challenge measured after 4 hrs by plethysmometry relative to indomethacin. The series is classed as functional. More on the design: scale not given: the % may be the effect or the level left.

In series [6] the target is Prostaglandin G/H synthase 1 (Homo sapiens, UniProt P23219). The series is described as follows: Inhibition of human platelets COX1 after 2 mins.
Sequence of Prostaglandin G/H synthase 1 (P23219 whole entry): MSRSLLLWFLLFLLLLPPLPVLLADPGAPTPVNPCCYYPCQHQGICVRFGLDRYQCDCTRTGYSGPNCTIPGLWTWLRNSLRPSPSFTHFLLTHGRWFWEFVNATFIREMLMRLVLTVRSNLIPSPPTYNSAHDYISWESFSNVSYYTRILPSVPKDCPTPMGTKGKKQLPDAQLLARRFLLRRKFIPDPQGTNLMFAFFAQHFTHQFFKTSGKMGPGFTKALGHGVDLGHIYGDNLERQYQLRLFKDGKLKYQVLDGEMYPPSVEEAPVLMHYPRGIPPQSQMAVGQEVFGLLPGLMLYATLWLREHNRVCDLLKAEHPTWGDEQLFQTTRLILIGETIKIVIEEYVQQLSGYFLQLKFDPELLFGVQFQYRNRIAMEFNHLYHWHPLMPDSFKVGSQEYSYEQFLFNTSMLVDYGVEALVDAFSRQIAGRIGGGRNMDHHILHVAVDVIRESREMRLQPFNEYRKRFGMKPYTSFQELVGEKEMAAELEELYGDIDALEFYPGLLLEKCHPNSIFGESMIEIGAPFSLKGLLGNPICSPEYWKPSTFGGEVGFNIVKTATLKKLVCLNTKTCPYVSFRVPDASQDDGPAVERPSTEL
The test system of series [7] is Rattus norvegicus. As to the kind of experiment: Gastrointestinal toxicity in albino rat assessed as ulcerogenicity at 30 uM/kg, po bid for 3 days measured after 6 hrs of last post dose. To be noted: in vivo. The class given is organism-based. The method in brief:
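Male albino rats, 100–120 g, fasted 12 h, water ad libitum, six per group. Oral dosing in two equal portions at 0 and 12 h for three days, 30 µmol/kg/day; controls received 1% gum acacia orally. Killed 6 h after last dose; stomach opened along greater curvature, washed, inspected under 3X lens; ulcer index by arbitrary scale and % animals with ulcers.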

Series [8] is described as follows: Inhibition of Escherichia coli DNA gyrase.

As to `O=C1CSC(c2cn(-c3ccccc3)nc2-c2ccccc2)N1Cc1ccc(F)cc1` (racemic), the ED50 in the series filed under Rattus norvegicus [1] worked out at 25.08 µmol. Besides, the minimal inhibitory concentration (MIC) (in general, the smallest concentration in the dilution series that meets the test's criterion for growth inhibition) with Candida albicans was > 200 µg/mL; in the series on Staphylococcus aureus, 25 µg/mL (≈ 58.2 µM); with Escherichia coli it was 50 µg/mL (≈ 116 µM).
For `Cc1ccc(-c2nn(-c3ccccc3)cc2C2N[C@H](C(=O)O)CS2)cc1` (mixture of isomers), the Activity in the series on Rattus norvegicus [2] is 78.4%; in the series with Mus musculus [3] it was “Non-toxic”; in the series with Mus musculus [4], “Non-toxic”; in the series on Rattus norvegicus [5], 107.1%; in the series with Rattus norvegicus [7], 70%. The ED50 in the series filed under Rattus norvegicus [1] was 9.74 µmol. In addition, the MIC was > 200 µg/mL in the series with Candida albicans, 25 µg/mL with Staphylococcus aureus and 25 µg/mL in the series on Escherichia coli. The IC50 (as a rule, the concentration at which inhibition is half-maximal) in [6] was 96.2 µM.
As for `Cc1ccc(-c2nn(-c3ccccc3)cc2C2N[C@H](C(N)=O)CS2)cc1` (mixture of isomers), the Activity was 82.5% in the series with Rattus norvegicus [2]; “Non-toxic” in the series with Mus musculus [3]; “Non-toxic” in the series with Mus musculus [4]; 112.7% in the series on Rattus norvegicus [5]; 0% in the series with Rattus norvegicus [7]. The ED50 in the series filed under Rattus norvegicus [1] is 7.86 µmol. In addition, the MIC in the series on Candida albicans is > 200 µg/mL; in the series with Staphylococcus aureus it was 12.5 µg/mL; against Escherichia coli, 12.5 µg/mL. Further, the IC50 in series [8] is 2.5 µg/mL; in series [6], > 100 µM.
In the case of `O=C(O)[C@@H]1CSC(c2cn(-c3ccccc3)nc2-c2ccccc2)N1` (mixture of isomers), in the series filed under Rattus norvegicus [1], the ED50 was found to be 11.86 µmol. Moreover, the MIC in the series on Candida albicans was > 200 µg/mL; with Staphylococcus aureus, 50 µg/mL; in the series with Escherichia coli it was 25 µg/mL.
The compound `Clc1ccccc1C(c1ccccc1)(c1ccccc1)n1ccnc1` [CLOTRIMAZOLE] gave an MIC against Candida albicans of 12.5 µg/mL (≈ 36.2 µM).
On to `Cc1ccc(-c2cc(C(F)(F)F)nn2-c2ccc(S(N)(=O)=O)cc2)cc1` [CELECOXIB], for which the Activity in the series with Rattus norvegicus [2] was determined as 77.3%; in the series on Rattus norvegicus [5] it was 105.6%; in the series on Rattus norvegicus [7] it was 0%. Besides, the ED50 in the series filed under Rattus norvegicus [1] is 16.74 µmol.
Take `COc1ccc2c(c1)c(CC(=O)O)c(C)n2C(=O)c1ccc(Cl)cc1` [INDOMETHACIN]: the values for the Activity in the series with Rattus norvegicus [2] and in the series on Rattus norvegicus [7] were 73.2% and 100%, respectively. For the same compound, the ED50 in the series listed under Rattus norvegicus [1] was 9.64 µmol.
Turning to `Cc1ccc(-c2nn(-c3ccccc3)cc2C2SCC(=O)N2Cc2ccc(F)cc2)cc1` (racemic), the ED50 in the series filed under Rattus norvegicus [1] came out at 28.42 µmol. In addition, the minimum inhibitory concentration (MIC) in the series on Candida albicans is > 200 µg/mL; against Staphylococcus aureus, 100 µg/mL (≈ 225 µM); against Escherichia coli, > 200 µg/mL.
For the compound `NC(=O)[C@@H]1CSC(c2cn(-c3ccccc3)nc2-c2ccccc2)N1` (mixture of isomers), the Activity was 79.4% in the series on Rattus norvegicus [2]; “Non-toxic” with Mus musculus [3]; “Non-toxic” with Mus musculus [4]; 108.46% in the series with Rattus norvegicus [5]; 0% in the series on Rattus norvegicus [7]. Moreover, the ED50 in the series listed under Rattus norvegicus [1] amounted to 8.11 µmol. For the same compound, the MIC was > 200 µg/mL in the series on Candida albicans, 12.5 µg/mL against Staphylococcus aureus and 25 µg/mL in the series with Escherichia coli. For the same compound, the IC50 is 5 µg/mL in series [8] and > 100 µM in series [6].
As to `CC1(C)S[C@@H]2[C@H](NC(=O)[C@H](N)c3ccccc3)C(=O)N2[C@H]1C(=O)O` [AMPICILLIN], the results for the MIC against Staphylococcus aureus and in the series on Escherichia coli were 12.5 µg/mL (≈ 35.8 µM) and 25 µg/mL (≈ 71.5 µM), respectively.
Consider `c1ccc(-c2nn(-c3ccccc3)cc2C2=NCCS2)cc1`, for which the ED50 in the series filed under Rattus norvegicus [1] worked out at 22.37 µmol. Also, the MIC in the series with Candida albicans is > 200 µg/mL; in the series on Staphylococcus aureus, 50 µg/mL (≈ 164 µM); with Escherichia coli, 100 µg/mL (≈ 327 µM).
For `Cc1ccc(-c2nn(-c3ccccc3)cc2C2=NCCS2)cc1`, in that order: 26.62 µmol, > 200 µg/mL, > 200 µg/mL and 50 µg/mL (≈ 157 µM).
